Screening results from PubChem BioAssay.
CSC inhib: cancer stem cell viability inhibitors, primary screen, luminescence. cancer stem cell-like cells viability. inhibition, % at 7.5 µM. hit rate 1.1% among 300,000. AID 2717, 2010; in the data active = inhibition above about 75%; inconclusive = no clear call, values can overlap the other calls; tested in HMLE shEcad cells
GRIN3A LBD mod: binders of NR3A ligand-binding domain, primary screen, biophysical, differential scanning fluorimetry, uHTS | Glutamate receptor ionotropic, NMDA 3A (GRIN3A) ligand-binding domain | Tm shift relative to glycine control, % at 25 µM | hit rate 2.5% among 340,000 | AID 1259313, 2017 | NR3A LBD differential scanning fluorimetry, Tm shift; 0% = protein alone, 100% = glycine-bound protein;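 active = melting temperature shift of at least 10% of the positive control shift, at one fixed dose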
T cruzi repl: inhibitors of intracellular T. cruzi growth, primary screen, luminescence, NIH3T3 host cells; T. cruzi beta-gal in NIH3T3, 90 h; inhibition, % (test concentration not listed); hit rate 1.4% among 300,000;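 active = mean inhibition across valid replicates above about 55%, limit read from the data; inconclusive = mean below that limit but half or more replicates reach it; inactive = mean below it, under half of replicates reach it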;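 also: signal also drops with host cell toxicity which is not excluded here; 0% = plate median of DMSO wells and 100% = zero luminescence signal; higher percent means less beta-gal luminescence so fewer parasites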
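compound dosing = single 50 nL compound addition per well in DMSO | material = NIH/3T3 host cells with β-galactosidase reporter T. cruzi | input = 5,000 host fibroblasts per well | timing = ≥90 h infection period, 3 h prior cell attachment | read-out basis = percent inhibition of parasite-derived β-gal signal | detection = GalScreen β-gal luminescence, detergent lysis, 60 min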
CHOP inh: inhibitors of CHOP promoter induction, primary screen, cell-based, unfolded protein response, luciferase reporter; CHO-K1 CHOP-promoter luciferase, tunicamycin-induced, 15-18 h; inhibition, % at 10 µM; hit rate 3.8% among 220,000; AID 2732, 2010;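 active = compounds that reduced the stress-induced luciferase reporter signal by more than about 70% of percent inhibition, limit read from the data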;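 also: 0% = tunicamycin plus vehicle and 100% = wells without tunicamycin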
PREPL inhibitor: PREPL enzyme inhibitors, primary screen, biochemical, fluorescence polarization. Prolyl endopeptidase-like (Homo sapiens), Q4J6C6. hit rate 0.68% among 320,000. recombinant PREPL, fluorescence polarization activity-based probe. inhibition, % at 5.96 µM; in the data active = inhibition above about 43%;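 also: 0% = enzyme with DMSO and 100% = wells lacking enzyme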
Beta cell apopt: inhibitors of cytokine-induced beta cell apoptosis, primary screen, luminescence; INS-1E cytokine-induced death, ATP luminescence, 48 h; percent of positive-control rescue, neutral wells zero; hit rate 0.8% among 300,000; AID 435005, 2010; protection from apoptosis, % (test concentration not listed);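 active = Every replicate reaches about 75%, or at least half do and their mean reaches it too, limit read from the data; inconclusive = At least half of replicates reach the limit but their mean does not; inactive = Under half of replicates reach the limit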;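 also: 0% = cytokine-treated negative control wells and 100% = positive control rescue; higher means more ATP so stronger rescue from cytokine killing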
Active calls of the source: *; ? = inconclusive; . = no result given. Only some compounds are listed: those with a hit (about 6.7% of all), similar ones and a draw of the others.

SMILES | CSC inhib | GRIN3A LBD mod | T cruzi repl | CHOP inh | PREPL inhibitor | Beta cell apopt
Cc1nc([N+](=O)[O-])c(Br)n1CC(=O)c1ccc(Cl)cc1 | 34.8 | -1.3 | -15.0 | -64.0 | 14.7 | -6.2
CCC1Oc2ccc(C)cc2N(CC(=O)N(Cc2cccnc2)Cc2cccc(F)c2)C1=O (stereo unspecified) | 3.3 | -0.8 | 59.5* | -18.4 | 0.8 | 2.4
COc1ccc(C2=CC(c3ccc(F)cc3)n3nnnc3N2)cc1 (stereo unspecified) | -5.4 | -4.8 | -19.4 | 46.5 | -66.8 | -1.6
CN(CC(=O)Nc1cccc(F)c1)C(=O)C1CCN(C(=O)c2ccc(Cl)cc2)CC1 | -11.2 | -0.8 | . | . | 10.0 | 1.3
CC[C@H](C)[C@H]1O[C@]2(CC[C@@H]1C)C[C@@H]1C[C@@H](CC=C(C)[C@@H](O[C@H]3C[C@H](OC)[C@@H](O[C@H]4C[C@H](OC)[C@@H](O)[C@H](C)O4)[C@H](C)O3)[C@@H](C)C=CC=C3CO[C@@H]4[C@H](O)C(C)=C[C@@H](C(=O)O1)[C@]34O)O2 | 102.9* | -1.7 | . | . | 3.1 | 87.3*
COc1ccc(CS(=O)(=O)CC(C)(O)c2ccccc2Cl)cc1 (stereo unspecified) | -8.6 | 16.4* | 0.8 | . | -2.3 | -2.4
O=C(OCc1nnc(-c2ccc(Cl)cc2)o1)c1ccc(O)cc1 | -13.0 | -6.1 | 7.5 | 20.3 | -12.6 | -8.5
CC(C)NC(=O)c1onc(CSc2ccc(F)cc2)c1C(=O)NC(C)C | -13.4 | -0.6 | 7.2 | . | 2.5 | 3.6
COc1ccc(CCN(C)C2CCCN(S(=O)(=O)c3ccccc3)C2)cc1OC (stereo unspecified) | . | 0.5 | 25.1 | . | . | .
CN(C)c1ccc(/C=C/c2cccc[n+]2[O-])cc1 | -8.5 | -0.6 | -8.7 | -6.4 | 6.7 | -13.0
COc1ccccc1C(=O)N/C(=C\c1ccc(Br)cc1)C(=O)N1CCCC1 | -3.5 | -0.1 | -14.5 | 1.3 | -2.6 | -3.4
O=C(COC(=O)c1ccc(F)c(S(=O)(=O)N2CCOCC2)c1)Nc1ccc2[nH]c(=O)[nH]c2c1 | 1.4 | -3.0 | . | . | 13.0 | 3.2
CC1=C/C(=N\NC(=S)Nc2cccnc2)CC(C)(C)C1 | . | 1.5 | 49.3 | -97.2 | . | .
COc1ccc2[nH]c(=O)c(CN(Cc3cccs3)C(=S)Nc3cccc(C)c3)cc2c1 | 12.6 | 10.3* | 41.2 | 56.9 | 1.1 | 11.8
CC1CN(C(=O)CCC(=O)N2CCN(c3cccc(C(F)(F)F)c3)CC2)c2ccccc2O1 (stereo unspecified) | 21.3 | -0.1 | 34.1 | . | 12.5 | 9.0
Cc1cccc(Nc2nnc(SC/C(O)=C(\C#N)c3nc4ccccc4[nH]3)s2)c1 | 53.8 | 10.4* | -2.0 | 5.8 | 31.5 | -8.5
O=S(=O)(NCCN1CCOCC1)c1cc(Cl)ccc1Cl | -2.7 | 1.4 | 0.2 | . | -5.4 | .
COc1ccc(C2CC(c3cccs3)=NN2C(=O)CSc2nc3c(cnn3-c3ccccc3)c(=O)[nH]2)cc1 (stereo unspecified) | 69.6 | -26.6 | 17.2 | 76.0* | 16.2 | 2.9
COc1ccc(-c2nc3ccc(C)cn3c2NCc2ccccc2)cc1SC1CCCCC1 | -9.6 | -40.5 | 62.6* | . | 7.8 | 99.4*
CCOC(=O)[C@H]1[C@H]2COc3ccc(Br)cc3[C@H]2N2C(=O)CN(Cc3ccc(Cl)cc3)C(=O)[C@@]12C | . | -2.5 | . | . | . | .
O=C1CC(c2ccccc2)c2cccc(F)c21 (stereo unspecified) | -8.1 | 0.5 | -16.1 | . | -1.0 | -4.3
Cc1cccc(OCC(=O)Nc2ccccc2N2CCN(C(=O)C(C)C)CC2)c1C | -5.1 | -0.7 | 6.5 | 58.0 | 10.3 | -6.6
O=S(=O)(Nc1ccncc1)c1ccc(Cl)cc1 | -11.8 | 0.6 | -10.4 | 4.7 | 5.2 | -3.3
Cc1cccc(NC(=O)c2cc(-c3ccc(C)c(C)c3O)n[nH]2)c1 | 20.9 | 34.8* | -13.2 | . | . | -0.2
NNC(=O)c1cc2c(s1)CCCCCC2 | 1.5 | -1.0 | -0.1 | 16.5 | 8.1 | -1.5
O=C(Oc1c(CN2CCOCC2)cc(Cl)c2cccnc12)c1ccc(F)cc1 | 17.2 | -2.5 | 56.2* | 40.7 | 13.9 | 83.4*
Cc1ccc(C(C)C)c(OCC(=O)Nc2ccccc2N2CCN(C)CC2)c1 | 12.7 | -6.8 | 32.2 | 77.5* | -9.9 | -1.2
COc1ccc(/C=C2\CC/C(=C\c3ccc(OC)c(OC)c3)C2=O)cc1OC | -18.5 | 16.1* | 4.4 | 30.8 | 7.8 | 1.5
O=C(N=Nc1c(O)[nH]c2ccccc12)c1cc(-c2ccc(F)cc2)n[nH]1 | -15.2 | 19.3* | 6.6 | 28.2 | 7.9 | 3.4
